Experimental data published in ChEMBL document CHEMBL4138137, “Discovery of Novel 5-(Piperazine-1-carbonyl)pyridin-2(1H)-one Derivatives as Orally eIF4A3-Selective Inhibitors” (ACS Med Chem Lett, 2017).
Values after ≈ are worked out from the molar mass of the structure shown.

Experiments:
[1] = AUC (0 to 8 hrs) in ICR mouse at 1 mg/kg, po administered as cassette dose; type: ADME, organism-based; set-up: dose 1 mg/kg, time < 8 hr, route oral; details: in vivo
Outline: (§1)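 Cassette PK in male ICR mice, n = 3; dosed i.v. at 0.1 mg/kg and p.o. at 1 mg/kg. AUC taken over 0 to 8 h after oral dosing; bioavailability derived from the oral and i.v. exposures.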

[2] = Metabolic stability in mouse microsomes; type: ADME, Microsome; details: read-out: Stability
Outline: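 Metabolic stability measured in mouse liver microsomes, expressed in μL/min/mg.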

HCT-116 [3] = assay: Growth inhibition of human HCT116 cells after 3 days by CellTiter-Glo luminescence assay; type: functional; details: HCT-116, 72 h
Outline: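 HCT-116 cells exposed to compound for 72 h; growth read as intracellular ATP amount. GI50 derived by curve fitting. Data representative of three independent experiments.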

[4] = biological target: MDR1 (ABCB1, P-glycoprotein) (Homo sapiens, UniProt P08183); assay: Substrate activity at MDR1 (unknown origin) assessed as efflux ratio of permeability; type: ADME; details: not told
Sequence of MDR1 (ABCB1, P-glycoprotein) (P08183 whole entry): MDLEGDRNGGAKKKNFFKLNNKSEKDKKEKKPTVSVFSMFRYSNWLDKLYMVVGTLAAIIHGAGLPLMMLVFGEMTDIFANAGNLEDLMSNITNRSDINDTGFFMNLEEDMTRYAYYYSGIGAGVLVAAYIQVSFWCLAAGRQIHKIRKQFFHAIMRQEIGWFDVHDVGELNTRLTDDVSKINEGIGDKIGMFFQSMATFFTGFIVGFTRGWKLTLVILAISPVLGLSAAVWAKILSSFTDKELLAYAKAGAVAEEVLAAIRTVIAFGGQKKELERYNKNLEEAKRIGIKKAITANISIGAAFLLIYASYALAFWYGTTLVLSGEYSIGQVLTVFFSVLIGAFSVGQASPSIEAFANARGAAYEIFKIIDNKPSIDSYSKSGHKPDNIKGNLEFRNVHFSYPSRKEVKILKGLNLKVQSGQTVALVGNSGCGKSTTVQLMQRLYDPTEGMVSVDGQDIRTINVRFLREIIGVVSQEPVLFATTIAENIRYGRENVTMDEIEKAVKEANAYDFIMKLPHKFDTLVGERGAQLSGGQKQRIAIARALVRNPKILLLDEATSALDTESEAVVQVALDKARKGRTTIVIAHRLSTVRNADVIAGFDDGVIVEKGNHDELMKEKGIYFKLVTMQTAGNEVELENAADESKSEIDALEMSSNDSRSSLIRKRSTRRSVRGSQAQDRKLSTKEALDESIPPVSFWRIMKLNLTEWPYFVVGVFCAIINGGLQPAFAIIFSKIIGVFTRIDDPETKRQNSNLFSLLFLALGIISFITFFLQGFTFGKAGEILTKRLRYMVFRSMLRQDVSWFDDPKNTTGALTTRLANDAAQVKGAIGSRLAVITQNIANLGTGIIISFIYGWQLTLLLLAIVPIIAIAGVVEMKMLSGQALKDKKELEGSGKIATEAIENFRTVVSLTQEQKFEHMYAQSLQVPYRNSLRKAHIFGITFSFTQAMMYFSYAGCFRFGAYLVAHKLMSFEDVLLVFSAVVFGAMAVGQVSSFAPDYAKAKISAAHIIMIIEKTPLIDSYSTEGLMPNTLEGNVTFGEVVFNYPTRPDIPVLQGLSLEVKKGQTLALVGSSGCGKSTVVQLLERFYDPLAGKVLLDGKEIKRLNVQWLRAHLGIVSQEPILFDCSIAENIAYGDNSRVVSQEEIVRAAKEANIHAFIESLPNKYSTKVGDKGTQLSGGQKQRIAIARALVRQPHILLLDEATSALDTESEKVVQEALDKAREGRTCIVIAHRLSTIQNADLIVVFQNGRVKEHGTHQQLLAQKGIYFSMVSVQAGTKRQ
Outline: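 Efflux ratio measured in vitro in an MDR1-overexpressing cell line.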

[5] = Oral bioavailability in ICR mouse at 1 mg/kg administered as cassette dose; type: ADME, organism-based; details: in vivo; outline: as §1
[6] = Solubility of the compound at pH 6.8; type: physicochemical; details: buffer
Outline: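 Solubility measured at pH 6.8.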

[7] = biological target: Eukaryotic initiation factor 4A-III (Homo sapiens, UniProt P38919); assay: Inhibition of MLN51-induced full length recombinant human N-terminal His6/SUMO-tagged eIF4A3 RNA dependent ATPase activity expressed in Escherichia coli BL21(DE3) using single stranded poly(U) RNA as substrate after 30 mins by ADP-Glo luminescence assay
Sequence of Eukaryotic initiation factor 4A-III (P38919 whole entry): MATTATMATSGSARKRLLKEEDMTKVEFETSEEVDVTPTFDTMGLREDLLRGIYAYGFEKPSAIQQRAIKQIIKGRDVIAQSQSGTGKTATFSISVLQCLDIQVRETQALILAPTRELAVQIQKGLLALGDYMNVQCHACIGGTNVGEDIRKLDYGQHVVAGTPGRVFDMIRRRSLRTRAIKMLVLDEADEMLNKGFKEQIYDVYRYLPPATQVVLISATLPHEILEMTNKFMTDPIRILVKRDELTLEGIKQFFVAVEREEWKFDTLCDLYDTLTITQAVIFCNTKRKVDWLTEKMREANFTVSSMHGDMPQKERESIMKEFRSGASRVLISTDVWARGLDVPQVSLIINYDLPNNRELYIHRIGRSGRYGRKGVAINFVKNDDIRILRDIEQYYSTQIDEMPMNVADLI
Outline: (§2)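 IC50 reported as the mean of duplicate experiments with 95% confidence intervals.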

Homo sapiens [8] = species on record: Homo sapiens; assay: Inhibition of NMD in human HCT116 cells assessed as upregulation of SC35 1.6 kb mRNA expression level at 3 uM after 6 hrs by qPCR analysis relative to control; type: cell-based
Outline: (§3)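 HCT-116 colorectal carcinoma cells treated for 6 h at 1, 3 or 10 μM. SC35 1.6 kb mRNA level expressed as fold change relative to control. Data representative of three independent experiments.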

HCT-116 [9] = assay: Antitumor activity against human HCT116 cells xenografted in BALB/cA Jc1 nude mouse assessed as reduction in tumor volume at 100 mg/kg, po bid administered for 14 days measured twice per week relative to control; type: functional
Outline: (§4)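 HCT-116 xenograft mice dosed orally at 100 mg/kg twice daily for 14 days in a solubilizing formulation. Efficacy expressed as T/C versus a vehicle group, with Dunnett's test; body weight change monitored over the study.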

Mus musculus [10] = assay: In vivo inhibition of NMD in BALB/cA Jc1 nude mouse xenografted with human HCT116 cells assessed as upregulation of SC35 1.6 kb mRNA expression level in tumor at 100 mg/kg, po administered as single dose measured after 24 hrs by qPCR analysis relative to control; type: functional
Outline: (§5)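 HCT-116 xenograft mice given a single oral dose of 100 mg/kg in a solubilizing formulation. Tumour SC35 1.6 kb mRNA expression measured at 4, 8 and 24 h after dosing.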

[11] = biological target: Eukaryotic initiation factor 4A-I (Homo sapiens, UniProt P60842); assay: Inhibition of eIF4G-induced full length recombinant human N-terminal His6/SUMO-tagged eIF4A1 RNA dependent ATPase activity expressed in Escherichia coli BL21(DE3) using single stranded poly(U) RNA as substrate after 40 mins by ADP-Glo luminescence assay; outline: as §2
Sequence of Eukaryotic initiation factor 4A-I (P60842 whole entry): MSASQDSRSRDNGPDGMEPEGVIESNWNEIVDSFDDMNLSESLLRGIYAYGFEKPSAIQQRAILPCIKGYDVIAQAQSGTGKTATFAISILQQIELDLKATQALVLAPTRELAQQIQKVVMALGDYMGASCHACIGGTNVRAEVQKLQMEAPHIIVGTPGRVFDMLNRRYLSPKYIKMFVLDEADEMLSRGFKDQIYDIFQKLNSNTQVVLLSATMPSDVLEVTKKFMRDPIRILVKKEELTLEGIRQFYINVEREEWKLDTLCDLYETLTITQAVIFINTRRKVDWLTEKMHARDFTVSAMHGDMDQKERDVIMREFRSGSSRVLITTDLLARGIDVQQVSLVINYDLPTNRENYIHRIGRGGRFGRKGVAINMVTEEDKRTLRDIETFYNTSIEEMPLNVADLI

Mus musculus [12] = assay: In vivo inhibition of NMD in BALB/cA Jc1 nude mouse xenografted with human HCT116 cells assessed as upregulation of SC35 1.6 kb mRNA expression level in tumor at 100 mg/kg, po administered as single dose measured after 8 hrs by qPCR analysis relative to control; type: functional; outline: as §5
[13] = biological target: Eukaryotic initiation factor 4A-II (Homo sapiens, UniProt Q14240); assay: Inhibition of eIF4G-induced full length recombinant human N-terminal His6/SUMO-tagged eIF4A2 RNA dependent ATPase activity using single stranded poly(U) RNA as substrate after 40 mins by ADP-Glo luminescence assay; outline: as §2
Sequence of Eukaryotic initiation factor 4A-II (Q14240 whole entry): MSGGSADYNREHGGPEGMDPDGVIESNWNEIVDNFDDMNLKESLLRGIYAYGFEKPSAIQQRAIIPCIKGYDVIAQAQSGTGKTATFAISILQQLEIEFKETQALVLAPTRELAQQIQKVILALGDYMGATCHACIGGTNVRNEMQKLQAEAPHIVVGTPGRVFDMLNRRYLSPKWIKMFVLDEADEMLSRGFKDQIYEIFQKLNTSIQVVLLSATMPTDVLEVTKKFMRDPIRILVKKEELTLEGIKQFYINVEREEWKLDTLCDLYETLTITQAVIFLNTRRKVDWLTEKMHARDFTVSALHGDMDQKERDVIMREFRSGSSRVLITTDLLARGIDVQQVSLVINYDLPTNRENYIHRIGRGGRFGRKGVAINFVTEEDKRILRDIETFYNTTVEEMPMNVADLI

[14] = biological target: U5 small nuclear ribonucleoprotein 200 kDa helicase (Homo sapiens, UniProt O75643); assay: Inhibition of human recombinant N-terminal full length His-tagged BRR2 RNA dependent ATPase activity expressed in baculovirus infected Sf9 insect cells using single stranded poly(U) RNA as substrate after 30 mins by ADP-Glo luminescence assay; outline: as §2
Sequence of U5 small nuclear ribonucleoprotein 200 kDa helicase (O75643 whole entry): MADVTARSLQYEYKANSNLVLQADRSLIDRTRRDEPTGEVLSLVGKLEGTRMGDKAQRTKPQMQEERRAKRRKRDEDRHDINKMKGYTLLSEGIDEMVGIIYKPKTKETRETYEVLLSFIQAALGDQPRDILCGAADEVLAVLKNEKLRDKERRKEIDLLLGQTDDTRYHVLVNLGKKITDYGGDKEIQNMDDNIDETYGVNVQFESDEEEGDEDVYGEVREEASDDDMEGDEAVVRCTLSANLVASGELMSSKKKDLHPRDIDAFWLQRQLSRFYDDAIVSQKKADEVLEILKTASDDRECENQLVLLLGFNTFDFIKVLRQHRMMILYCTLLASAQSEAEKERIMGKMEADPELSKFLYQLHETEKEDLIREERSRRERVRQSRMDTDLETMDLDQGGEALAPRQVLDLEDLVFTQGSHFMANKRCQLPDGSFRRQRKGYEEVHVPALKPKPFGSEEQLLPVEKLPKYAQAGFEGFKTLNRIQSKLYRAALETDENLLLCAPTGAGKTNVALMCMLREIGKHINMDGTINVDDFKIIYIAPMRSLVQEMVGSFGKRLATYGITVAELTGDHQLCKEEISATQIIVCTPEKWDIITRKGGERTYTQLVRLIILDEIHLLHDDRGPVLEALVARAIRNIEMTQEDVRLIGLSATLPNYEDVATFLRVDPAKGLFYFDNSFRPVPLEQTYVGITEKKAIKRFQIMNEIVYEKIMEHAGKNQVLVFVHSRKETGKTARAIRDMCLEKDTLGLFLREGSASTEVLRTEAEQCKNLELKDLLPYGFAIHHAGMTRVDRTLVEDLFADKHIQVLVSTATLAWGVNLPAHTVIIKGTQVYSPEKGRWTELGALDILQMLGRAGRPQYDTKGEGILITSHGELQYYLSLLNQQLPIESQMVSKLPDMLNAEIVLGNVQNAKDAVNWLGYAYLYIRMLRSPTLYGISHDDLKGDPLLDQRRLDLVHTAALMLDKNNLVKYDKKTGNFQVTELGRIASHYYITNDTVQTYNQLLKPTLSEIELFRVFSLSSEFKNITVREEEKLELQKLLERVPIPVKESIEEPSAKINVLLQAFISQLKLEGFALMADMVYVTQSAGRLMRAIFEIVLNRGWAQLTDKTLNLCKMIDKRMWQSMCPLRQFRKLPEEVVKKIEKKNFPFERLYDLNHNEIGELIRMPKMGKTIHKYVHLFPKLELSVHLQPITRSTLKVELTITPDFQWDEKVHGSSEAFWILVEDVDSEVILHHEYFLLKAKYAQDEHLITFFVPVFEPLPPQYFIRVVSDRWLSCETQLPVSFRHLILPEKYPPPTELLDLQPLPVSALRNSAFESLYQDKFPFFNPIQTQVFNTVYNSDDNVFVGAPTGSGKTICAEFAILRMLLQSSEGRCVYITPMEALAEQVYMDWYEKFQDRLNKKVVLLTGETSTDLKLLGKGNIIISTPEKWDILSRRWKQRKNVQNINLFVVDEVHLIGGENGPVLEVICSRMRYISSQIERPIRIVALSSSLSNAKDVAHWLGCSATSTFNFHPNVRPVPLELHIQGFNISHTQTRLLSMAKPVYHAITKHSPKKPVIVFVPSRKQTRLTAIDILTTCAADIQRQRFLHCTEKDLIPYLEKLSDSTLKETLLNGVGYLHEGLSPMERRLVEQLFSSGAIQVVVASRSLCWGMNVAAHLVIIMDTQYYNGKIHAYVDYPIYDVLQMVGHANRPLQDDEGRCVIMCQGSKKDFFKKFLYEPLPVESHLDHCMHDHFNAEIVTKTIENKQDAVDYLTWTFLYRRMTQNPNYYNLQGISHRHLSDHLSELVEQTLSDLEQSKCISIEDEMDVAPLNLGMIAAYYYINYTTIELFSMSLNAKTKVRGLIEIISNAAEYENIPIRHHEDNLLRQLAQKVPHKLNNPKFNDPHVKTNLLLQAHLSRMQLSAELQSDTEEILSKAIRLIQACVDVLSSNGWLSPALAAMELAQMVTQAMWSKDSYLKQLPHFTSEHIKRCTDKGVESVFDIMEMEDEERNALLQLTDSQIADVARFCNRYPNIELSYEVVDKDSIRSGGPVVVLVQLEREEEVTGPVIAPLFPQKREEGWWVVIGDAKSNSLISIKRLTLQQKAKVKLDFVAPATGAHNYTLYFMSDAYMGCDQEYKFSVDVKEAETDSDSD

Mus musculus [15] = assay: In vivo inhibition of NMD in BALB/cA Jc1 nude mouse xenografted with human HCT116 cells assessed as upregulation of SC35 1.6 kb mRNA expression level in tumor at 100 mg/kg, po administered as single dose measured after 4 hrs by qPCR analysis relative to control; type: functional; outline: as §5
[16] = biological target: T1, ATP-dependent RNA helicase DHX29 (Homo sapiens, UniProt Q7Z478); assay: Inhibition of human recombinant N-terminal full length FLAG-His-tagged DHX29 RNA dependent ATPase activity expressed in baculovirus infected Sf9 insect cells using single stranded poly(U) RNA as substrate after 30 mins by ADP-Glo luminescence assay; outline: as §2
T1 sequence (Q7Z478 whole entry): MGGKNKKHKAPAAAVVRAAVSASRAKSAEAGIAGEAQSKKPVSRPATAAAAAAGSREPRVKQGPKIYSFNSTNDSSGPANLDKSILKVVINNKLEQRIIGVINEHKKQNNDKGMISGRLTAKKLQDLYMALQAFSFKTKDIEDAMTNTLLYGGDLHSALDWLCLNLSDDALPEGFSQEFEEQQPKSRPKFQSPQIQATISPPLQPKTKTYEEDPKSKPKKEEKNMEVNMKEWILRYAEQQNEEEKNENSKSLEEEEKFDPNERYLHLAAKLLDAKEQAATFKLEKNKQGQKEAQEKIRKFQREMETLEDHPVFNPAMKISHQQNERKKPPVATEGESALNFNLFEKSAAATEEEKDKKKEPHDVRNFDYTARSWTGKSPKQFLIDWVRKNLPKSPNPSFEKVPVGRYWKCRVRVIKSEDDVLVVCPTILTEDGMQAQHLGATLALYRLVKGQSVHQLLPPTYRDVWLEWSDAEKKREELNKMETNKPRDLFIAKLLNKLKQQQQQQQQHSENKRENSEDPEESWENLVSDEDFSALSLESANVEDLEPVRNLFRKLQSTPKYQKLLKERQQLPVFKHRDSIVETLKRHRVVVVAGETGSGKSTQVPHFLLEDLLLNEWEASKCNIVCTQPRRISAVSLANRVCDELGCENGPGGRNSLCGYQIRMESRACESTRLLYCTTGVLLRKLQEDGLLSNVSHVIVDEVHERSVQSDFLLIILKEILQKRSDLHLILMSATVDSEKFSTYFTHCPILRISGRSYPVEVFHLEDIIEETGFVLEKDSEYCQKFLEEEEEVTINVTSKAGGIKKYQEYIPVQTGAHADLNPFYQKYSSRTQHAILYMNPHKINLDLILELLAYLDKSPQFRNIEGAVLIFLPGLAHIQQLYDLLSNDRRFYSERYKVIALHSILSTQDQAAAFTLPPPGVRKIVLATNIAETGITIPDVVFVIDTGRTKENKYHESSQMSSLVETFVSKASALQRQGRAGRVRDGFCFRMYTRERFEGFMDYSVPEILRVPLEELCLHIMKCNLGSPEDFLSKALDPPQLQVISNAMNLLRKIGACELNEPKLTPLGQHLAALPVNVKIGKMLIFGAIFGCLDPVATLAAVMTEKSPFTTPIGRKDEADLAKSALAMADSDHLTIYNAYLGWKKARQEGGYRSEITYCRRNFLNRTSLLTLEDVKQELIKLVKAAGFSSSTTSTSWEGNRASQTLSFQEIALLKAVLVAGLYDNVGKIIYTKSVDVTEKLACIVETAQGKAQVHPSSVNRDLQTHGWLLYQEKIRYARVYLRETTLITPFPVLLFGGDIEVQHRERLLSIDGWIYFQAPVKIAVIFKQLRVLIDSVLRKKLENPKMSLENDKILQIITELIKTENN

Homo sapiens [17] = species on record: Homo sapiens; assay: Inhibition of NMD in human HCT116 cells assessed as upregulation of SC35 1.6 kb mRNA expression level at 10 uM after 6 hrs by qPCR analysis relative to control; type: cell-based; outline: as §3
Homo sapiens [18] = species on record: Homo sapiens; assay: Inhibition of NMD in human HCT116 cells assessed as upregulation of SC35 1.6 kb mRNA expression level at 1 uM after 6 hrs by qPCR analysis relative to control; type: cell-based; outline: as §3
Mus musculus [19] = assay: Toxicity in BALB/cA Jc1 nude mouse xenografted with human HCT116 cells assessed as reduction in body weight at 100 mg/kg, po bid administered for 14 days measured twice per week; type: organism-based; set-up: scale not given: the % may be the effect or the level left; details: in vivo, 336 h; outline: as §4

Compound	AUC(0-t) at 8 h [1] [ng·h/mL]	microsomal CLint [2] [µL/min/mg]	bioavailability [5] [%]	solubility [6] [µg/mL]	IC50 [7] [µM]	also measured
O=C(c1cnn2cc(Br)ccc12)N1CCN(C(=O)c2ccc(Br)cc2)[C@@H](c2ccc(Cl)cc2)C1	9	227	5.7	0.46 (≈ 0.763 µM)	–	GI50 (HCT-116 [3]): 3.06 µM; efflux ratio [4]: 0.9
O=C(c1c[nH]c(=O)c(-c2cccc(Cl)c2)c1)N1CCN(C(=O)c2ccc(Cl)cc2)C(c2ccc(Cl)cc2)C1 (configuration not stated)	–	–	–	–	0.29	–
O=C(c1ccnc2ccccc12)N1CCN(C(=O)c2ccc(Br)cc2)[C@@H](c2ccc(Cl)cc2)C1	129	143	19.7	3.2 (≈ 5.98 µM)	2.7	–
O=C(c1c[nH]c(=O)c(-c2ccccc2Cl)c1)N1CCN(C(=O)c2ccc(Cl)cc2)C(c2ccc(Cl)cc2)C1 (configuration not stated)	–	–	–	–	0.42	–
O=C(c1c[nH]c(=O)c(-c2ccccc2)c1)N1CCN(C(=O)c2ccc(Cl)cc2)C(c2ccc(Cl)cc2)C1 (configuration not stated)	–	–	–	–	0.41	–
O=C(c1c[nH]c(=O)c2ccccc12)N1CCN(C(=O)c2ccc(Cl)cc2)C(c2ccc(Cl)cc2)C1 (configuration not stated)	–	–	–	–	1.3	–
O=C(c1c[nH]c(=O)c2ccccc12)N1CCN(C(=O)c2ccc(Br)cc2)[C@@H](c2ccc(Cl)cc2)C1	97.3	16	9.6	11 (≈ 20 µM)	0.29	–
O=C(c1cnn2cc(Br)ccc12)N1CCN(C(=O)c2ccc(Br)cn2)[C@@H](c2ccc(Cl)cc2)C1	55.9	207	11.4	3.8 (≈ 6.29 µM)	0.28	–
O=C(c1c[nH]c(=O)c(-c2ccc(Cl)cc2)c1)N1CCN(C(=O)c2ccc(Cl)cc2)C(c2ccc(Cl)cc2)C1 (configuration not stated)	–	–	–	–	1.1	–
Cn1cc(C(=O)N2CCN(C(=O)c3ccc(Br)cn3)[C@@H](c3ccc(Cl)cc3)C2)cc(-c2cccc(C#N)c2)c1=O	147	6	16.1	12 (≈ 19.5 µM)	0.1	fold change (FC) (Homo sapiens [8]): 8.41; T/C (HCT-116 [9]): 54%; fold change (FC) (Mus musculus [10]): 1.2; IC50 [11]: > 100 µM; fold change (FC) (Mus musculus [12]): 2.5; IC50 [13]: > 100 µM; IC50 [14]: > 100 µM; GI50 (HCT-116 [3]): 1.34 µM; efflux ratio [4]: 25; fold change (FC) (Mus musculus [15]): 4; IC50 [16]: > 100 µM; fold change (FC) (Homo sapiens [17]): 19.1; fold change (FC) (Homo sapiens [18]): 2.17; Activity (Mus musculus [19]): < 5%
O=C(c1cncc2ccccc12)N1CCN(C(=O)c2ccc(Br)cc2)[C@@H](c2ccc(Cl)cc2)C1	1.5	202	0.4	5.1 (≈ 9.54 µM)	1.6	–
O=C(c1c[nH]c(=O)c(-c2cccc(C(F)(F)F)c2)c1)N1CCN(C(=O)c2ccc(Cl)cc2)C(c2ccc(Cl)cc2)C1 (configuration not stated)	–	–	–	–	0.7	–
CS(=O)(=O)c1cccc(-c2cc(C(=O)N3CCN(C(=O)c4ccc(Cl)cc4)C(c4ccc(Cl)cc4)C3)c[nH]c2=O)c1 (configuration not stated)	–	–	–	–	0.49	–
N#Cc1cccc(-c2cc(C(=O)N3CCN(C(=O)c4ccc(Cl)cc4)C(c4ccc(Cl)cc4)C3)c[nH]c2=O)c1 (configuration not stated)	–	–	–	–	0.19	–
N#Cc1cccc(-c2cc(C(=O)N3CCN(C(=O)c4ccc(Br)cn4)[C@@H](c4ccc(Cl)cc4)C3)c[nH]c2=O)c1	–	113	–	2.4 (≈ 3.98 µM)	0.05	efflux ratio [4]: 35
